Source: ChEMBL document CHEMBL3352559, “Synthesis and pharmacological investigation of aralkyl diamine derivatives as potential triple reuptake inhibitors” (Eur J Med Chem, 2014)

What was measured:
[1] = target: T1, Sodium-dependent noradrenaline transporter (Homo sapiens, UniProt P23975); assay: Inhibition of [3H]-NE uptake in human norepinephrine transporter expressed in HEK293 cells by scintillation counting; type: cell-based
[2] = Ratio of drug level in Sprague-Dawley rat brain to plasma at 0.5 mg/kg iv after 0.50 hrs; type: ADME, organism-based; parameters: dose 0.5 mg/kg, route intravenous; conditions: read-out: BPR
[3] = Ratio of drug level in Sprague-Dawley rat brain to plasma at 0.5 mg/kg iv after 1 hrs; type: ADME, organism-based; parameters: dose 0.5 mg/kg, route intravenous; conditions: read-out: BPR
[4] = target: B2 bradykinin receptor (Homo sapiens) (UniProt P30411); assay: Displacement of [3H]bradykinin from human bradykinin B2 receptor at 10 uM relative to control
B2 bradykinin receptor (Homo sapiens), sequence (P30411 whole entry): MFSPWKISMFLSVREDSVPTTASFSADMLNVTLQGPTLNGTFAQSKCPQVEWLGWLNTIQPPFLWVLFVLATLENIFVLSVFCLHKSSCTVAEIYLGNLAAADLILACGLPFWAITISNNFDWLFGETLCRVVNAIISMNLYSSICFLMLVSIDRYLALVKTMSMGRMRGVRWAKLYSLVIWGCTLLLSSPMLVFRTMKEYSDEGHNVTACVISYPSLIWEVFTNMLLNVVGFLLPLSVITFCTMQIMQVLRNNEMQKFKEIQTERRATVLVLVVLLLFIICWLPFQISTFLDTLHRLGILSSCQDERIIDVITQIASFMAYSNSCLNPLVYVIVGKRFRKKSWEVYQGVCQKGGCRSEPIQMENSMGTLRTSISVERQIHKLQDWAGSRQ
Method in brief: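 Outsourced CNS receptor panel (55 binding assays); compound tested at 10 μM in primary radioligand binding; specific binding inhibition expressed relative to control, with >50% inhibition taken as a significant effect.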

[5] = target: Cannabinoid receptor 1 (Homo sapiens) (UniProt P21554); assay: Displacement of [3H]-CP55940 from human CB1 receptor at 10 uM relative to control
Cannabinoid receptor 1 (Homo sapiens), sequence (P21554 whole entry): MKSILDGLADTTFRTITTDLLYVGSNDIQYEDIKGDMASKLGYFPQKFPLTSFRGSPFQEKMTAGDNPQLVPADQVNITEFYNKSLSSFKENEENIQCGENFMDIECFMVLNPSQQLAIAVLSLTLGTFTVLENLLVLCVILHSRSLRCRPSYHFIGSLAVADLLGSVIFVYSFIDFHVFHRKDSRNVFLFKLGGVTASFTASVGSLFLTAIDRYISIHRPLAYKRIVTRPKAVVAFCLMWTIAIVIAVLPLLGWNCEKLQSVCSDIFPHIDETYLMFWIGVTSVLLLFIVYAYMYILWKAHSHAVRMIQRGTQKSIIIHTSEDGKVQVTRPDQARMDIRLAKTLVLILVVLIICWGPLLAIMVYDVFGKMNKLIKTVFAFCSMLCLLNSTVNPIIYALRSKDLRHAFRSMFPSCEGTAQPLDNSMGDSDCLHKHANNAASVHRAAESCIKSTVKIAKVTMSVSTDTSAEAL
Method in brief: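 Outsourced CNS panel of 55 receptor binding assays run by Cerep. Compound tested at 10 μM, the default primary-binding concentration, with inhibition expressed relative to control. Inhibition above 50% taken as a significant effect.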

[6] = target: T1, Sodium-dependent noradrenaline transporter; conditions: 10 uM
[7] = Drug uptake in Sprague-Dawley rat brain at 0.5 mg/kg ip after 1 hrs
[8] = Drug uptake in Sprague-Dawley rat brain at 0.5 mg/kg ip after 0.25 hrs

T1 sequence (P23975 whole entry): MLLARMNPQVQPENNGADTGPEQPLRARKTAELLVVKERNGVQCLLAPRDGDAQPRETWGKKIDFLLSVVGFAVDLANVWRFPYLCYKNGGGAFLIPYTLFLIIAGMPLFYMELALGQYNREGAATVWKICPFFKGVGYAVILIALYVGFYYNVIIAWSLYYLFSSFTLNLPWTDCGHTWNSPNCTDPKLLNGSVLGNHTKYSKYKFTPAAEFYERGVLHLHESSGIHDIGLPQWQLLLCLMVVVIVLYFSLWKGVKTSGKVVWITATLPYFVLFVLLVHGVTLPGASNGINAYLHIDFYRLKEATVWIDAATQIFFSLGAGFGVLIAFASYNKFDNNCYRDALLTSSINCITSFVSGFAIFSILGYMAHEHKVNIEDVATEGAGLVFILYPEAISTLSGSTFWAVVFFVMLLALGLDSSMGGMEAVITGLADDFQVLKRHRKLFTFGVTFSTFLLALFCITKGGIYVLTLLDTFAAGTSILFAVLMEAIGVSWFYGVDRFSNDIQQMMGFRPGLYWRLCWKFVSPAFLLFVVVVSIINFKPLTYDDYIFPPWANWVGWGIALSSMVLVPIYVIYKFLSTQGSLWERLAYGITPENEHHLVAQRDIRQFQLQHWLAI

In the case of `CN(C)CCC(c1ccc(Cl)c(Cl)c1)N1CCOCC1` (stereo not drawn), the IC50 [1] is reported as 478 nM, the Kp at 0.5 h [2] is reported as 12.3 and the Kp at 1 h [3] is reported as 12.7. For the same molecule, the inhibition [4] was -3.8%, the inhibition [5] was -6.2% and the inhibition [6] was 96.7%. It also gave a concentration at 1 h [7] of 425 ng/mL and a concentration at 0.25 h [8] of 925 ng/mL.
